# Measurements from ChEMBL document CHEMBL4382201 (J Med Chem, 2018).
# The source made the active and inactive calls. No cut-off for these calls is given here.
# Legend:
# CCRF-CEM = assay: Growth inhibition of human CCRF-CEM cells after 48 hrs by SRB assay; format: functional
# Outline: (§1)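 NCI-60 five-dose screen at 100 µM, 10 µM, 1 µM, 100 nM and 10 nM. Incubation 48 h at 37 °C, 5% CO2, 100% humidity. Growth was expressed relative to the no-drug control and to the time-zero cell number, and GI50 was derived from these values.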
# [1] = Chemical stability of the compound in 100 mM pH 6 PBS buffer assessed as compound remaining at 10 mM at room temperature after 2 days; format: physicochemical; settings: read-out: Stability
# Outline: (§2)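 Compound at 10 mM in 100 mM PBS (pH 6.0 or 7.4, prepared in D2O), diluted 9:1 with DMSO-d6. Kept at room temperature for 3-10 days. The fraction of intact compound was followed by NMR.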
# [2] = Chemical stability of the compound in 100 mM pH 6 PBS buffer assessed as compound remaining at 10 mM at room temperature after 4 days; format: physicochemical; settings: read-out: Stability; outline: as §2
# [3] = Chemical stability of the compound in 90% DMSO/PBS buffer assessed as compound remaining at pH 6 in presence of GSH; format: physicochemical
# Outline: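 Compound and GSH at a 1:2 ratio in DMSO-d6/PBS 9:1, pH 6.0, at room temperature. Compound-only and GSH-only samples served as controls. Intact compound was monitored by NMR.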
# [4] = Solubility of the compound in 50% DMSO/PBS buffer at 10 mM pH 6 after 3 to 10 days by NMR analysis; format: physicochemical; settings: pH 6, 10000 µM
# [5] = Chemical stability of the compound in 50% DMSO/PBS buffer assessed as compound remaining at pH 6 in presence of GSH after 48 hrs; format: physicochemical; settings: 50% DMSO/PBS buffer with GSH, read-out: Stability
# Outline: (§3)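 Compound with GSH in DMSO-d6/PBS buffer 1:1, pH 6. Intact compound was followed by NMR over 24-48 h.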
# [6] = Chemical stability of the compound in 50% DMSO/PBS buffer assessed as compound remaining at pH 6 in presence of GSH after 24 hrs; format: physicochemical; settings: 50% DMSO/PBS buffer with GSH, read-out: Stability; outline: as §3
# dsDNA [7] = assay: Induction of DNA-interstanded-cross-link formation in [32P]-labeled 49-mer duplex DNA (unknown origin) at 1 mM in absence of H2O2 after 16 hrs by PAGE relative to control; format: functional
# Outline: (§4)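 A 32P-labelled 49-mer, annealed with 1.5 equiv complement (65 °C for 3 min in 10 mM potassium phosphate pH 7, 100 mM NaCl, then slow cooling), was used at 1.0 µM before final dilution. Duplex was mixed with compound (final 1 mM), NaCl and potassium phosphate pH 8, with or without H2O2. Incubation 16 h at room temperature, formamide quench, then 20% denaturing PAGE.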
# dsDNA [8] = assay: Induction of DNA-interstanded-cross-link formation in [32P]-labeled 49-mer duplex DNA (unknown origin) at 1 mM in presence of H2O2 after 16 hrs by PAGE relative to control; format: functional; outline: as §4
# K562 = assay: Growth inhibition of human K562 cells after 48 hrs by SRB assay; format: functional; settings: K562, 48 h; outline: as §1
# MOLT-4 = assay: Growth inhibition of human MOLT4 cells after 48 hrs by SRB assay; format: functional; settings: MOLT-4, 48 h; outline: as §1
# RPMI-8226 = assay: Growth inhibition of human RPMI8226 cells after 48 hrs by SRB assay; format: functional; settings: RPMI-8226, 48 h; outline: as §1
# SR = assay: Growth inhibition of human SR cells after 48 hrs by SRB assay; format: functional; outline: as §1
# HOP-92 = assay: Growth inhibition of human HOP92 cells after 48 hrs by SRB assay; format: functional; settings: HOP-92, 48 h; outline: as §1
# HT-29 = assay: Growth inhibition of human HT-29 cells after 48 hrs by SRB assay; format: functional; settings: HT-29, 48 h; outline: as §1
# SNB-75 = assay: Growth inhibition of human SNB75 cells after 48 hrs by SRB assay; format: functional; settings: SNB-75, 48 h; outline: as §1
# Malme-3M = assay: Growth inhibition of human MALME-3M cells after 48 hrs by SRB assay; format: functional; outline: as §1
# IGROV-1 = assay: Growth inhibition of human IGROV1 cells after 48 hrs by SRB assay; format: functional; settings: IGROV-1, 48 h; outline: as §1
# SK-OV-3 = assay: Growth inhibition of human SKOV3 cells after 48 hrs by SRB assay; format: functional; settings: SK-OV-3, 48 h; outline: as §1
# MDA-MB-468 [9] = assay: Growth inhibition of human MDA-MB-468 cells after 48 hrs by SRB assay; format: functional; settings: MDA-MB-468, 48 h; outline: as §1
# MCF7 = assay: Growth inhibition of human MCF7 cells after 48 hrs by SRB assay; format: functional; settings: MCF7, 48 h; outline: as §1
# [10] = Solubility of the compound in PBS buffer at 10 mM at pH 7.4 by UV-based analysis; format: physicochemical
# Outline: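 Compound (10 mM DMSO stock) was diluted into pH 7.4 buffer (ethanolamine/KH2PO4/potassium acetate/KCl) to a final 5% DMSO. After sonication and 18 h agitation the mixture was filtered and scanned by UV at 230-800 nm. Solubility was calculated from calibration plots made in 20% acetonitrile buffer, in quadruplicate, with solubility standards on each plate.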
# [11] = Cytotoxicity against human CLL cells assessed as reduction in cell viability after 24 hrs; format: functional, cell-based
# Outline: (§5)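 Patient CLL lymphocytes isolated on Ficoll-Hypaque and held in RPMI 1640 with 10% autologous plasma at 1×10^7 cells/mL, fresh cells only. Cells were exposed to a concentration series for 24 h alongside time-matched untreated controls. Apoptosis was measured by annexin V-FITC/PI flow cytometry, at least 10,000 events per sample; each patient was analysed separately.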
# Lymphocyte [12] = assay: Induction of apoptosis in human CLL-derived lymphocytes up to 30000 nM after 24 hrs by Annexin V-FITC/propidium iodide-staining based flow cytometry; format: functional, cell-based; outline: as §5
# Lymphocyte [13] = assay: Induction of apoptosis in human lymphocytes at 10 uM after 24 hrs by Annexin V-FITC/propidium iodide-staining based flow cytometry; format: cell-based
# Outline: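 Normal PBMCs from 3 donors were isolated on Ficoll and treated at 10 µM. Apoptosis was measured by annexin V-FITC/PI flow cytometry against time-matched untreated controls.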
# DNA = assay: Induction of DNA cross-linking activity in human CLL-derived lymphocytes assessed as increase in gammaH2AX formation at 10 uM after 24 hrs by flow cytometry; format: functional, cell-based
# Outline: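 Primary CLL lymphocytes from 3 patients were treated for 24 h at 10 µM or 1 µM, depending on compound. H2AX phosphorylation (% γH2AX) was measured by flow cytometry.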
# [14] = Toxicity in CD1 mouse at 1.5 mg/kg/day, ip for 5 days per week measured after 3 months; format: organism-based; settings: in vivo, 120 h
# Outline: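 Mice were dosed i.p. at 1.5 mg/kg per day, 5 days per week, over three months and observed for toxicity.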
# MDA-MB-468 [15] = assay: Antitumor activity against human MDA-MB-468 cells xenografted in nude CD1 mouse assessed as tumor size of initial size at 1.5 mg/kg/day, ip measured after 7 weeks (reference value: 278 to 657%); format: functional
# Outline: (§6)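 Female athymic nude mice (35 days, 20-22 g) received 2 million MDA-MB-468 cells s.c. in the flank, suspended in 1:1 matrigel/DMEM. Mice with palpable tumours were given 1.5 mg/kg i.p. or vehicle, 11 mice per group. Tumour size was measured by caliper every 7 days and body weight was recorded regularly.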
# [16] = Toxicity in CD1 mouse xenografted with human MDA-MB-468 cells assessed as body weight change at 1.5 mg/kg/day, ip measured after 7 weeks; format: organism-based; settings: in vivo, 1176 h; outline: as §6
# [17] = Chemical stability of the compound in 100 mM pH 7.4 PBS buffer assessed as compound remaining at 10 mM at room temperature after 2 days; format: physicochemical; settings: read-out: Stability; outline: as §2
# [18] = Chemical stability of the compound in 100 mM pH 7 PBS buffer assessed as compound remaining at 10 mM at room temperature after 4 days; format: physicochemical; settings: read-out: Stability; outline: as §2
# [19] = Drug metabolism in DMSO-d6/PBS buffer assessed as (S)-3-((2-amino-3-methoxy-3-oxopropylthio)methyl)-4-((2-chloroethyl)(2-hydroxyethyl)amino)phenylboronic acid formation after 10 days in presence of GSH by IT-TOF mass analysis
# [20] = Drug metabolism in DMSO-d6/PBS buffer assessed as 1-(2-chloroethyl)-5-(methoxycarbonyl)-1,2,3,4,5,7-hexahydrobenzo[g][1,3,6]thiadiazonin-9-ylboronic acid formation after 10 days in presence of GSH by IT-TOF mass analysis
# [21] = Drug metabolism in DMSO-d6/PBS buffer assessed as 1-(2-hydroxyethyl)-5-(methoxycarbonyl)-1,2,3,4,5,7-hexahydrobenzo[g][1,3,6]thiadiazonin-9-ylboronic acid formation after 10 days in presence of GSH by IT-TOF mass analysis
# MDA-MB-468 [22] = assay: Growth inhibition of human MDA-MB-468 cells after 48 hrs by […]; format: functional, cell-based; settings: MDA-MB-468, 48 h
smiles,measurement,setting,value
COC(=O)[C@H](N)CSCc1cc(B(O)O)ccc1N(CCCl)CCCl,GI50,CCRF-CEM,0.54 µM
same,"remaining at 48 h, 10000 µM",[1],92%
same,"remaining at 96 h, 10000 µM",[2],85%
same,Stability,[3],Stable
same,solubility,[4],Insoluble
same,remaining at 48 h,[5],70%
same,remaining at 24 h,[6],90%
same,Activity,dsDNA [7],1.5 to 15%
same,Activity,dsDNA [8],< 65%
same,GI50,K562,3.25 µM
same,GI50,MOLT-4,0.6 µM
same,GI50,RPMI-8226,2.62 µM
same,GI50,SR,0.28 µM
same,GI50,HOP-92,0.56 µM
same,GI50,HT-29,4.03 µM
same,GI50,SNB-75,0.85 µM
same,GI50,Malme-3M,2.39 µM
same,GI50,IGROV-1,3.32 µM
same,GI50,SK-OV-3,1.46 µM
same,GI50,MDA-MB-468 [9],1.49 µM
same,GI50,MCF7,0.72 µM
same,solubility,[10],231 µM
same,IC50,[11],0.003 to 0.778 µM
same,Activity,Lymphocyte [12],Active
same,Activity,Lymphocyte [13],Non-Toxic
same,Activity,DNA,Active
same,Activity,[14],Non-Toxic
same,Activity,MDA-MB-468 [15],58 - 178%
same,Activity,[16],Non-Toxic
same,"remaining at 48 h, 10000 µM",[17],92%
same,"remaining at 96 h, 10000 µM",[18],85%
same,Drug metabolism,[19],Metabolite detected
same,Drug metabolism,[20],Metabolite detected
same,Drug metabolism,[21],Metabolite detected
same,IC50,MDA-MB-468 [22],3.4 µM
